Test results taken from ChEMBL document CHEMBL4118097, “Selective Inhibitors of Dual Leucine Zipper Kinase (DLK, MAP3K12) with Activity in a Model of Alzheimer's Disease” (J Med Chem, 2017).

Legend:
[1] = biological target: Macrophage colony-stimulating factor 1 receptor (Homo sapiens, UniProt P07333); experiment: Inhibition of recombinant His-tagged human CSF1R cytoplasmic domain (538 to 910 residues) expressed in baculovirus expression system at 1 uM by FRET assay relative to control
Method in brief: (§1)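 Single-point screen at 1 μM compound in a 220-kinase panel run by Life Technologies (SelectScreen). Z′-LYTE format: phosphorylation of a labeled peptide substrate read by FRET. Values are reported as percent inhibition.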

[2] = biological target: Dual specificity protein kinase CLK4 (Homo sapiens) (UniProt Q9HAZ1); experiment: Inhibition of full length recombinant GST-tagged human CLK4 expressed in baculovirus expression system at 1 uM by FRET assay relative to control
[3] = biological target: Serine/threonine-protein kinase B-raf (Homo sapiens) (UniProt P15056); experiment: Inhibition of B-Raf (unknown origin) at 1 uM by FRET assay relative to control
[4] = biological target: Tyrosine-protein kinase receptor UFO (Homo sapiens) (UniProt P30530); experiment: Inhibition of recombinant His-tagged human AXL (473 to end residues) cytoplasmic domain expressed in insect cells at 1 uM by FRET assay relative to control; method in brief: as §1
[5] = biological target: Mitogen-activated protein kinase 8 (Homo sapiens, UniProt P45983); experiment: Inhibition of recombinant full length His-tagged human JNK1alpha1 expressed in baculovirus expression system at 1 uM by FRET assay relative to control
[6] = biological target: Homeodomain-interacting protein kinase 2 (Homo sapiens) (UniProt Q9H2X6); experiment: Inhibition of recombinant GST-tagged human HIPK2 catalytic domain expressed in baculovirus expression system at 1 uM by FRET relative to control; method in brief: as §1
[7] = biological target: Tyrosine-protein kinase FRK (Homo sapiens) (UniProt P42685); experiment: Inhibition of recombinant full length GST-tagged human FRK cytoplasmoic domain expressed in baculovirus expression system at 1 uM by FRET assay relative to control
Method in brief: (§2)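 Single-concentration screen at 1 μM in Life Technologies SelectScreen, across a 220-kinase panel. Z′-LYTE format measures phosphorylation of a labeled peptide by FRET. Results are reported as percent inhibition.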

[8] = biological target: Phosphatidylinositol 4,5-bisphosphate 3-kinase catalytic subunit alpha isoform (Homo sapiens) (UniProt P42336); experiment: Inhibition of PI3KA (unknown origin) at 1 uM by FRET assay relative to control
[9] = biological target: Serine/threonine-protein kinase PAK 6 (Homo sapiens) (UniProt Q9NQU5); experiment: Inhibition of recombinant full length His-tagged human PAK6 expressed in baculovirus expression system at 1 uM by FRET assay relative to control
[10] = biological target: Mitogen-activated protein kinase 13 (Homo sapiens) (UniProt O15264); experiment: Inhibition of recombinant full length His-tagged human p38delta expressed in baculovirus expression system at 1 uM by FRET assay relative to control
[11] = biological target: Mitogen-activated protein kinase 11 (Homo sapiens) (UniProt Q15759); experiment: Inhibition of recombinant full length His-tagged human p38beta expressed in baculovirus expression system at 1 uM by FRET assay relative to control
[12] = biological target: Serine/threonine-protein kinase NLK (Homo sapiens) (UniProt Q9UBE8); experiment: Inhibition of recombinant full length GST-tagged human NLK expressed in baculovirus expression system at 1 uM by FRET assay relative to control; method in brief: as §2
[13] = biological target: Muscle, skeletal receptor tyrosine-protein kinase (Homo sapiens) (UniProt O15146); experiment: Inhibition of recombinant GST-tagged human MUSK cytoplasmic domain expressed in baculovirus expression system at 1 uM by FRET assay relative to control; method in brief: as §1
[14] = biological target: Serine/threonine-protein kinase 24 (Homo sapiens) (UniProt Q9Y6E0); experiment: Inhibition of recombinant full length GST-tagged human MST3 expressed in baculovirus at 1 uM by FRET assay relative to control; method in brief: as §2
[15] = biological target: Serine/threonine-protein kinase 3 (Homo sapiens) (UniProt Q13188); experiment: Inhibition of recombinant full length GST-tagged human MST2 expressed in baculovirus at 1 uM by FRET assay relative to control; method in brief: as §2
[16] = biological target: Mitogen-activated protein kinase kinase kinase 9 (Homo sapiens, UniProt P80192); experiment: Inhibition of recombinant human GST-tagged MLK1 expressed in baculovirus at 1 uM by FRET assay relative to control
[17] = biological target: Dual specificity mitogen-activated protein kinase kinase 3 (Homo sapiens) (UniProt P46734); experiment: Inhibition of recombinant full length GST-tagged human MEK3 expressed in baculovirus expression system at 1 uM by FRET assay relative to control; method in brief: as §2
[18] = biological target: Serine/threonine-protein kinase MARK1 (Homo sapiens) (UniProt Q9P0L2); experiment: Inhibition of recombinant full Length GST-tagged human MARK1 expressed in baculovirus expression system at 1 uM by FRET assay relative to control; method in brief: as §2
[19] = biological target: Tyrosine-protein kinase TXK (Homo sapiens) (UniProt P42681); experiment: Inhibition of recombinant N-terminal GST-tagged human TXK (260 to 527 residues) expressed in baculovirus expression system at 1 uM by FRET assay relative to control; method in brief: as §2
[20] = biological target: TGF-beta receptor type-1 (Homo sapiens) (UniProt P36897); experiment: Inhibition of recombinant full length N-terminal GST-tagged human TGFBR1 (200 to 503 residues) expressed in baculovirus expression system at 1 uM by FRET assay relative to control
[21] = biological target: Serine/threonine-protein kinase TAO2 (Homo sapiens) (UniProt Q9UL54); experiment: Inhibition of recombinant GST-tagged human TAO2 catalytic domain (1 to 314 residues) expressed in baculovirus expression system at 1 uM by FRET assay relative to control; method in brief: as §1
[22] = biological target: Serine/threonine-protein kinase 33 (Homo sapiens) (UniProt Q9BYT3); experiment: Inhibition of recombinant full length His-tagged human STK33 expressed in baculovirus expression system at 1 uM by FRET assay relative to control
[23] = biological target: Tyrosine-protein kinase Srms (Homo sapiens) (UniProt Q9H3Y6); experiment: Inhibition of recombinant full length GST-tagged human Srm cytoplasmic domain expressed in baculovirus expression system at 1 uM by FRET assay relative to control
Method in brief: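 Part of a 220-kinase panel run at a single concentration of 1 μM. Z′-LYTE format: phosphorylation of a labelled peptide read by FRET. Values reported as percent inhibition.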

Homo sapiens [24] = organism: Homo sapiens; experiment: Binding affinity to BZD receptor (unknown origin) at 10 uM relative to control
Method in brief: (§3)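 Broad radioligand-binding and enzyme screening panel covering 42 targets (biogenic amine and neuropeptide receptors, ion channels, neurotransmitter transporters, acetylcholinesterase). Single test concentration of 10 μM. Results expressed as binding relative to control, with a hit defined as >50% of control.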

[25] = biological target: D(1A) dopamine receptor (Homo sapiens) (UniProt P21728); experiment: Binding affinity to recombinant full length human D1 dopamine receptor at 10 uM relative to control; method in brief: as §3
[26] = biological target: Muscarinic acetylcholine receptor M1 (Homo sapiens) (UniProt P11229); experiment: Binding affinity to recombinant human M1 acetylcholine receptor at 10 uM relative to control; method in brief: as §3
Homo sapiens [27] = organism: Homo sapiens; experiment: Binding affinity to KATP (unknown origin) receptor at 10 uM relative to control; method in brief: as §3

Chain of Macrophage colony-stimulating factor 1 receptor (P07333 whole entry, the tested form may be a part): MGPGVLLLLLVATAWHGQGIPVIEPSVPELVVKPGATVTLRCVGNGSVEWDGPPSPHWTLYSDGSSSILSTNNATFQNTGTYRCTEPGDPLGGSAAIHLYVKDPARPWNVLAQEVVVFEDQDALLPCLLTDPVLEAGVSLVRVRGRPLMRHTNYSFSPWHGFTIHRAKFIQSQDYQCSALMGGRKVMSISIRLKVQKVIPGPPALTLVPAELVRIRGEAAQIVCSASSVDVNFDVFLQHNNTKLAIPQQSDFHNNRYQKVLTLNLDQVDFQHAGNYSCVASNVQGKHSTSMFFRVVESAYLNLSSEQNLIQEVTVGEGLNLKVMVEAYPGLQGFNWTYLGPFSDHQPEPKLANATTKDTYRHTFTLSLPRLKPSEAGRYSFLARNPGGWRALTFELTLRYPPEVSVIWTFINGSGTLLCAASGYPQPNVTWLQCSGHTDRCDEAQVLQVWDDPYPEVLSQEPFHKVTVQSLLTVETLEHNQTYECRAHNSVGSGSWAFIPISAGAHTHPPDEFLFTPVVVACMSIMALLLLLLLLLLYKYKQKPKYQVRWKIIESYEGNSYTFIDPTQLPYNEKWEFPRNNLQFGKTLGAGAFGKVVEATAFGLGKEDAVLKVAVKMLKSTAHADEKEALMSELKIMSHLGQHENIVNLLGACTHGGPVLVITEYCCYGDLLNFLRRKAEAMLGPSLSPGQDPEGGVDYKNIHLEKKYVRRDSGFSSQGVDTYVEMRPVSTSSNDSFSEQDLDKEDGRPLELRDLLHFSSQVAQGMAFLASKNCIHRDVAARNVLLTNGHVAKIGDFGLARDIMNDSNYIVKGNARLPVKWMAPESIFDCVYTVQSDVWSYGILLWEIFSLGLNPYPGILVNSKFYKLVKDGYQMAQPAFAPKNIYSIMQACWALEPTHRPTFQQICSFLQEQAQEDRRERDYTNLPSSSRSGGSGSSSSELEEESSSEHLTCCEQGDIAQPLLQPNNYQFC
Chain of Tyrosine-protein kinase Srms (Homo sapiens) (Q9H3Y6 whole entry, the tested form may be a part): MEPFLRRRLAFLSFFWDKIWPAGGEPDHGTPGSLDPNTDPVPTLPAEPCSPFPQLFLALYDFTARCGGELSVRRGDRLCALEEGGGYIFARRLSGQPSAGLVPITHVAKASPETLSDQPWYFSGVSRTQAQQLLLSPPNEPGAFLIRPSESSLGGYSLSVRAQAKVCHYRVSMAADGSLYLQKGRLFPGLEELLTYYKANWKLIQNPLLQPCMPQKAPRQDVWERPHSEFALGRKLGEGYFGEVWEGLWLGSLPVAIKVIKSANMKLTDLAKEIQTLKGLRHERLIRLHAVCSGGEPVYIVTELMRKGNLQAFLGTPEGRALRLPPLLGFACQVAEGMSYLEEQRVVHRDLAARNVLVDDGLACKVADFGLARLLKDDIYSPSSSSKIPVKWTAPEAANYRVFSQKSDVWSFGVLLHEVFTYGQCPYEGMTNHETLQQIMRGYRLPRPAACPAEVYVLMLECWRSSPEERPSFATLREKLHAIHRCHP
Chain of Serine/threonine-protein kinase 33 (Homo sapiens) (Q9BYT3 whole entry, looked up, the tested form may be a part): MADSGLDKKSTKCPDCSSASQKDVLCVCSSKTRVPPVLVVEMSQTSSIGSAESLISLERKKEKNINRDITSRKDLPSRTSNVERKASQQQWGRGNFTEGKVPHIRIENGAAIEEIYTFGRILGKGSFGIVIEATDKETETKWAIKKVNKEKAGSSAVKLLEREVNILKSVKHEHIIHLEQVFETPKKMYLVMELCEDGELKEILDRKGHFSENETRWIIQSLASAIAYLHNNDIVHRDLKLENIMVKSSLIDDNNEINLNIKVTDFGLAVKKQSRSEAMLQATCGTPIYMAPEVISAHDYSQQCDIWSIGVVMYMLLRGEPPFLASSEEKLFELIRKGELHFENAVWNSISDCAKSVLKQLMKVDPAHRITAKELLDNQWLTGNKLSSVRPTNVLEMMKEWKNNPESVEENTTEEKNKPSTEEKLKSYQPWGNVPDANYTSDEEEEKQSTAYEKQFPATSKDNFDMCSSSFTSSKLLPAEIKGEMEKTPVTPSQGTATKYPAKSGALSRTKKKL
Chain of Dual specificity mitogen-activated protein kinase kinase 3 (Homo sapiens) (P46734 whole entry): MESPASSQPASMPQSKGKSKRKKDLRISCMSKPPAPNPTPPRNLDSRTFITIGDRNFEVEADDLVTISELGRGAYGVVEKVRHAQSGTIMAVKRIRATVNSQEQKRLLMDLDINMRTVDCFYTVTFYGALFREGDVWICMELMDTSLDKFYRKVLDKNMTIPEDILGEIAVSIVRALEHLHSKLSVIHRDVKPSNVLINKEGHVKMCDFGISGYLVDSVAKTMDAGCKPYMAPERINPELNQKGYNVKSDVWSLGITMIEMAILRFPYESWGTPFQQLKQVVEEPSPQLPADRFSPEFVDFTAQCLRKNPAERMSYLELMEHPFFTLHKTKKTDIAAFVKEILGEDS
Chain of Phosphatidylinositol 4,5-bisphosphate 3-kinase catalytic subunit alpha isoform (Homo sapiens) (P42336 whole entry, canonical isoform): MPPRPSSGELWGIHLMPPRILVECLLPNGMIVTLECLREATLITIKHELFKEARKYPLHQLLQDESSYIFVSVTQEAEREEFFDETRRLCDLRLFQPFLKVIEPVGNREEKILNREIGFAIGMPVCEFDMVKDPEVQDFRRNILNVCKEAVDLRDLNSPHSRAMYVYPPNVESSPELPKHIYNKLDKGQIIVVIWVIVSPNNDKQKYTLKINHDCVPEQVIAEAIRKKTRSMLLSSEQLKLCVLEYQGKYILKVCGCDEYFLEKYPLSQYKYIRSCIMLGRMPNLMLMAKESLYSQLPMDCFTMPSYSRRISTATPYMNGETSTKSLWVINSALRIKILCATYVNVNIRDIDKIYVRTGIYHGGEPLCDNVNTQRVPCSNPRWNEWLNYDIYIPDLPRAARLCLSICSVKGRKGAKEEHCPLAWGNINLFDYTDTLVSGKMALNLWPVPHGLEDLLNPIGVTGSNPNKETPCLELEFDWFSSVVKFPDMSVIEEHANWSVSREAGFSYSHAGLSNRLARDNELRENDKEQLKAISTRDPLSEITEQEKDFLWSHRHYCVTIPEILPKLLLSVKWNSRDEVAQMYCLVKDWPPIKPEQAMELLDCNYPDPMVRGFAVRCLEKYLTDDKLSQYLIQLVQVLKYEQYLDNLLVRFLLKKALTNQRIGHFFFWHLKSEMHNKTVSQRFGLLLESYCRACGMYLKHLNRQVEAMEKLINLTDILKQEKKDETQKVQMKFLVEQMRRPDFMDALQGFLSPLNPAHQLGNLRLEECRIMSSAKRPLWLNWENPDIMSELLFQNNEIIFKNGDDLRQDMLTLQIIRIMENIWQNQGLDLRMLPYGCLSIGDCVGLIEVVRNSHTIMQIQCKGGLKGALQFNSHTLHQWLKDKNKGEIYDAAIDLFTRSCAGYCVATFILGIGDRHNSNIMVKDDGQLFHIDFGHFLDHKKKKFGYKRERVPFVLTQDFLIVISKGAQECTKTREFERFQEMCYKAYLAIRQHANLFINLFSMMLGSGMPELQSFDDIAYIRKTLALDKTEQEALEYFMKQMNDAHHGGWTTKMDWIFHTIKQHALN
Chain of Tyrosine-protein kinase FRK (Homo sapiens) (P42685 whole entry, the tested form may be a part): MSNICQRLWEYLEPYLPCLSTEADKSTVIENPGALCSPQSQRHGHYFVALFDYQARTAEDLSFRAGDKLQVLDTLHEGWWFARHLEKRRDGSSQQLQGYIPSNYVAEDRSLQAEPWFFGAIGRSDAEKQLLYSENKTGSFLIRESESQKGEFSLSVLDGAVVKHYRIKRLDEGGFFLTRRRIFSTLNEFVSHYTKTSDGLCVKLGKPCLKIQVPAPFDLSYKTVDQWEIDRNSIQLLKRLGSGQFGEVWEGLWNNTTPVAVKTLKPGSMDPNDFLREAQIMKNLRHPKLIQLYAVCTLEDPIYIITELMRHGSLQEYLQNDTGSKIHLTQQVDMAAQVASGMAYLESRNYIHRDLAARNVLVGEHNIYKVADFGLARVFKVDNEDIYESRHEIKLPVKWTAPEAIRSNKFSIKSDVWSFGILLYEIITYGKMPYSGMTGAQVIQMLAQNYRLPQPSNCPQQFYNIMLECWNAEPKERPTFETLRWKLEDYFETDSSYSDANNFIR
Chain of Serine/threonine-protein kinase 24 (Homo sapiens) (Q9Y6E0 whole entry, looked up): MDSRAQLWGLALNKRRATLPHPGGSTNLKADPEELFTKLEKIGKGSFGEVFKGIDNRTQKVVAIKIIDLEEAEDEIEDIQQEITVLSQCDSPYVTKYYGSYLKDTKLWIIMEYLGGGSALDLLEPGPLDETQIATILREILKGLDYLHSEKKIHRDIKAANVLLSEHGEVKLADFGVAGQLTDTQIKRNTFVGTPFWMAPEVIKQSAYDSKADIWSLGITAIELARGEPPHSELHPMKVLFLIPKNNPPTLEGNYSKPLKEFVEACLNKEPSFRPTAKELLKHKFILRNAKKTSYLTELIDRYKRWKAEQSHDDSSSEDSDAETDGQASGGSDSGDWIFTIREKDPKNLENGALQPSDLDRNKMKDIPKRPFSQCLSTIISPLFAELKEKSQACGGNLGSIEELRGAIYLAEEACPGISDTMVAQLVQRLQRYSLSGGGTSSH
Chain of Mitogen-activated protein kinase 8 (P45983 whole entry, the tested form may be a part): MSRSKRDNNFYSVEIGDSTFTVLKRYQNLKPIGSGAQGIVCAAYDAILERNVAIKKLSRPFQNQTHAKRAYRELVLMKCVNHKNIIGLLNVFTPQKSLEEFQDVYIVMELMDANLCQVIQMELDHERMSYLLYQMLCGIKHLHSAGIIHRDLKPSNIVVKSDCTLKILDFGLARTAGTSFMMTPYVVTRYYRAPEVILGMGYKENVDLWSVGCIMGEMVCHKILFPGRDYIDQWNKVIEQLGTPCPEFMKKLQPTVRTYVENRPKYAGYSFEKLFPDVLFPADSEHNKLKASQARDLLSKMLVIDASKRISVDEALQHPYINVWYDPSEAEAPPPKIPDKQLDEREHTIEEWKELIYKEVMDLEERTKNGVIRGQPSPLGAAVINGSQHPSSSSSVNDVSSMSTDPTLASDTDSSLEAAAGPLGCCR

Compound	inhibition [1]	inhibition [2]	inhibition [3]	inhibition [4]	inhibition [5]	inhibition [6]	inhibition [7]	inhibition [8]	inhibition [9]	inhibition [10]	inhibition [11]	inhibition [12]	inhibition [13]	inhibition [14]	inhibition [15]	inhibition [16]	inhibition [17]	inhibition [18]	inhibition [19]	inhibition [20]	also measured
CC(C)n1nc(-c2cnc(N)c(OC(F)(F)F)c2)cc1[C@H]1[C@@H]2CN(C3COC3)C[C@@H]21	46.3%	14.5%	3.7%	40.7%	9.1%	18%	14.4%	-2.7%	4.8%	10.5%	9.3%	-4.5%	4%	-9.5%	10.1%	-7.2%	3.6%	11.4%	4.7%	1.6%	inhibition [21]: 0.6%; inhibition [22]: 2.4%; inhibition [23]: -2.5%; Activity (Homo sapiens [24]): > 50%; Activity [25]: > 50%; Activity [26]: > 50%; Activity (Homo sapiens [27]): > 50%
Nc1ncc(-c2cc([C@H]3[C@@H]4CN(C5COC5)C[C@@H]43)n(CC3CC3)n2)cc1C(F)(F)F	54.1%	16.4%	1.8%	57.4%	1.5%	14.9%	19.7%	-9.8%	5.1%	3.8%	2.5%	-4.7%	27.8%	-7.7%	0%	28.5%	-2.7%	12.1%	25.6%	11.7%	inhibition [21]: -3.9%; inhibition [22]: 2.8%; inhibition [23]: 4%; Activity (Homo sapiens [24]): > 50%; Activity [25]: > 50%; Activity [26]: > 50%; Activity (Homo sapiens [27]): > 50%
